The text below walks through data of ChEMBL document CHEMBL5712920, “The histone methyltransferase inhibitor A-366 enhances hemoglobin expression in erythroleukemia cells upon co-exposure with chemical inducers in culture” (J Biol Res (Thessalon), 2021).

Series [1] relates to FLC clone 745. Kind of series: Induction of cell cycle arrest in HMBA-stimulated mouse FLC clone 745 cells assessed as accumulation cells at G1/G0 phase at 10^-6 M after 48 hrs by PI staining based flow cytometric analysis (reference value: 15.23%). Conditions: dose 1 10^-6M, at 1 µM. In kind it is functional. Put shortly: (§1)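 MEL cells plated at 5 × 10^5 per well and synchronized by serum deprivation for 24 h. Cells then incubated with compound at 10−6 M, alone or with HMBA 5 × 10−3 M, for 24, 48 and 72 h. Fixed in 70% ethanol overnight at 4 °C, stained with propidium iodide, and DNA content measured by flow cytometry to assign subG1, G1, S, G2/M and >4N fractions.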
Background: Flow cytometry measures light scatter and fluorescence of single cells or particles in a stream.

Series [2] relates to FLC clone 745. The series can be described thus: Induction of cell cycle arrest in HMBA-stimulated mouse FLC clone 745 cells assessed as accumulation cells at G1/G0 phase at 10^-6 M after 24 hrs by PI staining based flow cytometric analysis (reference value: 17.28%). The format is functional. Conditions: dose 1 10^-6M, at 1 µM. Put shortly:
as §1

The test system of series [3] is FLC clone 745. Kind of series: Cytotoxicity against mouse FLC clone 745 cells assessed as reduction in cell viability at IC50 concentration measured up to 96 hrs by Neubauer chamber based microscopic analysis. In kind it is toxicity. Conditions: flc clone 745, 96 h. Put shortly: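 MEL-745 cells treated continuously with compound at its previously determined 48 h IC50, without inducer, for up to 96 h. Total cell number counted daily in a Neubauer chamber. Final DMSO ≤0.2% v/v.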

For series [4], the system named is FLC clone 745. The series can be described thus: Induction of cell cycle arrest in mouse FLC clone 745 cells assessed as accumulation cells at > 4N phase at 10^-6 M after 72 hrs by PI staining based flow cytometric analysis (reference value: 14.89%). In kind it is functional. Conditions: dose 1 10^-6M, at 1 µM. Put shortly:
as §1

The test system of series [5] is FLC clone 745. Kind of series: Induction of cell cycle arrest in HMBA-stimulated mouse FLC clone 745 cells assessed as accumulation cells at > 4N phase at 10^-6 M after 72 hrs by PI staining based flow cytometric analysis (reference value: 4.66%). In kind it is functional. Conditions: dose 1 10^-6M, at 1 µM. In short, it runs like this: as §1
Series [6] relates to FLC clone 745. The series can be described thus: Induction of cell cycle arrest in mouse FLC clone 745 cells assessed as accumulation cells at subG1 phase at 10^-6 M after 24 hrs by PI staining based flow cytometric analysis (reference value: 24.11%). The format is functional. Conditions: dose 1 10^-6M, at 1 µM. Put shortly:
as §1

A short description of series [7]: Inhibition of G9a/GLP in HMBA-stiumulated mouse FLC clone 745 cells assessed as increase in erythroid differentiation at IC50 concentration measured after 96 hrs by benzidine-H2O2 based assay (reference value: 79.45%). Conditions: condition erythroleukemia.
For series [8], the system named is FLC clone 745. Kind of series: Induction of cell cycle arrest in mouse FLC clone 745 cells assessed as accumulation cells at subG1 phase at 10^-6 M after 72 hrs by PI staining based flow cytometric analysis (reference value: 9.87%). The format is functional. Conditions: dose 1 10^-6M, at 1 µM. In short, it runs like this: as §1
Series [9] concerns FLC clone 745. The series can be described thus: Induction of cell cycle arrest in mouse FLC clone 745 cells assessed as accumulation cells at G1/G0 phase at 10^-6 M after 24 hrs by PI staining based flow cytometric analysis (reference value: 19.61%). In kind it is functional. Conditions: dose 1 10^-6M, at 1 µM. In short, it runs like this:
as §1

Series [10] has as its system FLC clone 745. Kind of series: Induction of cell cycle arrest in mouse FLC clone 745 cells assessed as accumulation cells at G2/M phase at 10^-6 M after 48 hrs by PI staining based flow cytometric analysis (reference value: 28.15%). The format is functional. Conditions: dose 1 10^-6M, at 1 µM. In short, it runs like this:
as §1

Series [11] concerns FLC clone 745. The series can be described thus: Induction of cell cycle arrest in HMBA-stimulated mouse FLC clone 745 cells assessed as accumulation cells at subG1 phase at 10^-6 M after 48 hrs by PI staining based flow cytometric analysis (reference value: 43.83%). In kind it is functional. Conditions: dose 1 10^-6M, at 1 µM. In short, it runs like this: as §1
Series [12] relates to FLC clone 745. The series can be described thus: Induction of cell cycle arrest in mouse FLC clone 745 cells assessed as accumulation cells at > 4N phase at 10^-6 M after 48 hrs by PI staining based flow cytometric analysis (reference value: 7.11%). In kind it is functional. Conditions: dose 1 10^-6M, at 1 µM. In short, it runs like this:
as §1

The test system of series [13] is FLC clone 745. The series can be described thus: Induction of cell cycle arrest in HMBA-stimulated mouse FLC clone 745 cells assessed as accumulation cells at G2/M phase at 10^-6 M after 24 hrs by PI staining based flow cytometric analysis (reference value: 9.52%). In kind it is functional. Conditions: dose 1 10^-6M, at 1 µM. In short, it runs like this: as §1

In series [14] the test system is FLC clone 745. Kind of series: Inhibition of G9a/GLP in HMBA-stiumulated mouse FLC clone 745 cells assessed as increase in HBB mRNA expression at 10^-6 M after 48 hrs by qPCR analsysis. The format is cell-based. Conditions: dose 1.0 10^-6M. Put shortly: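 MEL cells treated for 48 h with HMBA 5 × 10−3 M plus compound at 10−6 M. Total RNA reverse-transcribed, and β-globin transcripts measured by qPCR. Data normalized to β-actin using the 2−ΔΔCt method; Student's t-test.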
On the technique in general: Quantitative PCR measures a nucleic acid by following its amplification.

The test system of series [15] is FLC clone 745. Kind of series: Induction of cell cycle arrest in mouse FLC clone 745 cells assessed as accumulation cells at subG1 phase at 10^-6 M after 48 hrs by PI staining based flow cytometric analysis (reference value: 9.79%). The format is functional. Conditions: dose 1 10^-6M, at 1 µM. Put shortly: as §1
Series [16] deals with FLC clone 745. Kind of series: Induction of cell cycle arrest in mouse FLC clone 745 cells assessed as accumulation cells at G2/M phase at 10^-6 M after 72 hrs by PI staining based flow cytometric analysis (reference value: 24.82%). The format is functional. Conditions: dose 1 10^-6M, at 1 µM. In short, it runs like this:
as §1

Calls of active or inactive are those of the source. The rule behind the calls is not given here.

As to `COc1cc2c(cc1OCCCN1CCCC1)N=C(N)C21CCC1`, the Activity is recorded as 11.73% with FLC clone 745 [1]; 12.13% with FLC clone 745 [2]; “Non-Toxic” in the series with FLC clone 745 [3]; 11.78% in the series with FLC clone 745 [4]; 2.89% in the series on FLC clone 745 [5]; 37.13% with FLC clone 745 [6]. In addition, the Activity came to 39.53% with FLC clone 745 [8]; 20.43% in the series with FLC clone 745 [9]; 22.21% in the series on FLC clone 745 [10]; 50.9% with FLC clone 745 [11]; 9.4% with FLC clone 745 [12]; 6.93% in the series with FLC clone 745 [13]. For the same molecule, the Activity in the series with FLC clone 745 [15] is reported as 18.28%; in the series with FLC clone 745 [16] it was 11.32%. Moreover, the “inhibition (INH)” value in [7] came out at 83.75%. In the series with FLC clone 745 [14], the inhibition result is “Active”.
